What all share (type): functional
Experiment [1] has as its system Staphylococcus aureus. In words: Antibacterial activity against ciprofloxacin susceptible and methicillin resistant Staphylococcus aureus by broth dilution method. The essentials:
(§1)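 Clinical isolates tested by CLSI broth microdilution in panels holding serial twofold drug dilutions in cation-adjusted Mueller-Hinton broth. Final inoculum 5 × 10^5 CFU/ml was made from a 0.5 McFarland suspension. Plates were incubated overnight at 35°C in ambient air, and the MIC was read as the lowest concentration inhibiting growth. Quality control strains were included in each run.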
A general note: Broth dilution looks for growth in wells or tubes with falling amounts of substance.

The next experiment has as its system Streptococcus agalactiae. In words: Antibacterial activity against Streptococcus agalactiae by broth dilution method. The essentials:
(§2)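 Streptococci were tested by CLSI broth microdilution in Mueller-Hinton broth with 3% lysed horse blood, seeded from a 0.5 McFarland suspension. Incubated overnight at 35°C in ambient air, with quality control strains in each run. MIC taken over a per-agent dilution range.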

Experiment [2] concerns Staphylococcus aureus. In words: Antibacterial activity against methicillin susceptible Staphylococcus aureus by broth dilution method.
Experiment [3] deals with Streptococcus pneumoniae. In words: Antibacterial activity against Levofloxacin resistant Streptococcus pneumoniae by broth dilution method. The essentials:
(§3)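 Streptococcus pneumoniae clinical isolates tested by CLSI broth microdilution. A 0.5 McFarland suspension was diluted into Mueller-Hinton broth with 3% lysed horse blood, then tested against serial drug dilutions. Plates were incubated overnight at 35°C in ambient air, and the MIC was read as the lowest inhibitory concentration. Quality control strains were included in each run.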

Experiment [4] concerns Staphylococcus epidermidis. In words: Antibacterial activity against methicillin resistant coagulase negative Staphylococcus epidermidis by broth dilution method.
The next experiment has as its system Staphylococcus. The experiment is described as follows: Antibacterial activity against methicillin resistant coagulase negative Staphylococcus by broth dilution method.
In experiment [5] the test system is Staphylococcus aureus. The experiment is described as follows: Antibacterial activity against ciprofloxacin and methicillin resistant Staphylococcus aureus by broth dilution method. In a few lines: as §1
For experiment [6], the system named is Enterococcus faecalis. The experiment is described as follows: Antibacterial activity against vancomycin resistant Enterococcus faecalis by broth dilution method.
A further experiment relates to Streptococcus viridans. In words: Antibacterial activity against Streptococcus viridans by broth dilution method. The essentials:
as §2

Experiment [7] deals with Streptococcus pneumoniae. The experiment is described as follows: Antibacterial activity against Levofloxacin susceptible Streptococcus pneumoniae by broth dilution method. In a few lines:
as §3

Experiment [8] concerns Enterococcus faecium. In words: Antibacterial activity against Enterococcus faecium by broth dilution method. In a few lines:
as §1

The next experiment deals with Streptococcus pyogenes. In words: Antibacterial activity against Streptococcus pyogenes by broth dilution method. In a few lines: as §2
Experiment [9] relates to Enterococcus faecium. The experiment is described as follows: Antibacterial activity against vancomycin resistant Enterococcus faecium by broth dilution method. The essentials:
as §1

The subject of experiment [10] is Enterococcus faecalis. In words: Antibacterial activity against Enterococcus faecalis by broth dilution method.
The subject of another experiment is Pseudomonas aeruginosa. In words: Antibacterial activity against Pseudomonas aeruginosa by broth dilution method.
The test system of another experiment is Proteus mirabilis. In words: Antibacterial activity against Proteus mirabilis by broth dilution method.
For another experiment, the system named is Citrobacter freundii. In words: Antibacterial activity against Citrobacter freundii by broth dilution method. In a few lines: (§4)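 Broth microdilution per CLSI in panels spanning a dilution range of each agent. Cation-adjusted Mueller-Hinton broth, final inoculum 5 × 10^5 CFU/ml from a 0.5 McFarland suspension. Incubated overnight at 35°C in ambient air, with quality control strains in each run. MIC reported; values at or below the lowest concentration tested are given as that concentration.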

The subject of the next experiment is Acinetobacter baumannii. In words: Antibacterial activity against Acinetobacter baumannii by broth dilution method. In a few lines: as §4
In experiment [11] the test system is Escherichia coli. In words: Antibacterial activity against ciprofloxacin resistant Escherichia coli by broth dilution method. In a few lines:
as §1

Another experiment concerns Klebsiella pneumoniae. The experiment is described as follows: Antibacterial activity against Klebsiella pneumoniae by broth dilution method. In a few lines:
as §4

The next experiment has as its system Enterobacter cloacae. The experiment is described as follows: Antibacterial activity against Enterobacter cloacae by broth dilution method.
Experiment [12] relates to Escherichia coli. In words: Antibacterial activity against ciprofloxacin susceptible Escherichia coli by broth dilution method. The essentials:
as §4

In brackets after ≈: the same amount, converted by molar mass.

In general, MIC50 refers to the lowest concentration that inhibits either 50% of growth or 50% of the strains tested, depending on the study. High values mean weaker potency, low ones greater potency. Broadly, the MIC90 is the lowest concentration that inhibits either 90% of growth or 90% of the strains tested, depending on the study. A lower MIC90 goes with greater potency. In general, MIC refers to the lowest concentration found to suppress growth.

For `CC(=O)NC[C@H]1CN(c2ccc(N3CCOCC3)c(F)c2)C(=O)O1` [LINEZOLID], the MIC50 against Staphylococcus aureus [1] turned out to be 2 µg/mL (≈ 5.93 µM); against Streptococcus agalactiae, 1 µg/mL (≈ 2.96 µM); with Staphylococcus aureus [2], 2 µg/mL (≈ 5.93 µM); in the experiment with Streptococcus pneumoniae [3], 1 µg/mL (≈ 2.96 µM); in [4], 1 µg/mL (≈ 2.96 µM); against Staphylococcus, 1 µg/mL (≈ 2.96 µM). Moreover, the MIC50 with Staphylococcus aureus [5] worked out at 2 µg/mL (≈ 5.93 µM); in the experiment on Enterococcus faecalis [6], 1 µg/mL (≈ 2.96 µM); against Streptococcus viridans it was 1 µg/mL (≈ 2.96 µM); in the experiment on Streptococcus pneumoniae [7], 1 µg/mL (≈ 2.96 µM); with Enterococcus faecium [8], 2 µg/mL (≈ 5.93 µM); against Streptococcus pyogenes, 1 µg/mL (≈ 2.96 µM). Moreover, the figures for the MIC50 with Enterococcus faecium [9] and in the experiment on Enterococcus faecalis [10] were 2 µg/mL (≈ 5.93 µM) and 1 µg/mL (≈ 2.96 µM), respectively. For the same molecule, the MIC90 came out at 2 µg/mL (≈ 5.93 µM) against Staphylococcus aureus [1]; 1 µg/mL (≈ 2.96 µM) against Streptococcus agalactiae; 2 µg/mL (≈ 5.93 µM) in the experiment with Staphylococcus aureus [2]; 1 µg/mL (≈ 2.96 µM) in the experiment on Streptococcus pneumoniae [3]; 2 µg/mL (≈ 5.93 µM) in experiment [4]; 2 µg/mL (≈ 5.93 µM) in the experiment on Staphylococcus. Further, the MIC90 in the experiment with Staphylococcus aureus [5] was 2 µg/mL (≈ 5.93 µM); in the experiment on Enterococcus faecalis [6] it was 2 µg/mL (≈ 5.93 µM); against Streptococcus viridans it was 2 µg/mL (≈ 5.93 µM); in the experiment on Streptococcus pneumoniae [7] it was 1 µg/mL (≈ 2.96 µM); in the experiment on Enterococcus faecium [8], 2 µg/mL (≈ 5.93 µM); against Streptococcus pyogenes, 1 µg/mL (≈ 2.96 µM). The MIC90 in the experiment on Enterococcus faecium [9] and in the experiment with Enterococcus faecalis [10] was 2 µg/mL (≈ 5.93 µM) in each case. For the same molecule, the MIC against Streptococcus agalactiae is 1 µg/mL (≈ 2.96 µM).
With `Cc1onc(-c2ccccc2)c1C(=O)N[C@@H]1C(=O)N2[C@@H]1SC(C)(C)[C@@H]2C(=O)O` [OXACILLIN], the MIC50 is over 8 µg/mL against Staphylococcus aureus [1]; 0.5 µg/mL (≈ 1.25 µM) with Staphylococcus aureus [2]; over 8 µg/mL in [4]; over 8 µg/mL against Staphylococcus; over 8 µg/mL with Staphylococcus aureus [5]. In addition, the MIC90 was over 8 µg/mL with Staphylococcus aureus [1]; 1 µg/mL (≈ 2.49 µM) against Staphylococcus aureus [2]; over 8 µg/mL in experiment [4]; over 8 µg/mL against Staphylococcus; over 8 µg/mL against Staphylococcus aureus [5]. This molecule also returned an MIC against Staphylococcus aureus [5] of over 8 µg/mL.
With `CCN1CCN(C(=O)N[C@@H](C(=O)N[C@@H]2C(=O)N3[C@@H]2SC(C)(C)[C@@H]3C(=O)O)c2ccccc2)C(=O)C1=O` [PIPERACILLIN], the MIC50 in the experiment with Pseudomonas aeruginosa is 128 µg/mL (≈ 247 µM); against Proteus mirabilis, 32 µg/mL (≈ 61.8 µM); against Citrobacter freundii, 16 µg/mL (≈ 30.9 µM); with Acinetobacter baumannii, over 128 µg/mL; against Klebsiella pneumoniae, over 128 µg/mL; against Enterobacter cloacae it was over 128 µg/mL. In the experiment with Escherichia coli [12], the MIC50 is over 128 µg/mL. In addition, the MIC90 with Pseudomonas aeruginosa is over 128 µg/mL; against Proteus mirabilis it was over 128 µg/mL; in the experiment on Citrobacter freundii it was over 128 µg/mL; against Acinetobacter baumannii it was over 128 µg/mL; in the experiment with Escherichia coli [11] it was 0.5 µg/mL (≈ 0.966 µM); against Klebsiella pneumoniae it was over 128 µg/mL. The MIC90 against Enterobacter cloacae and in the experiment with Escherichia coli [12] was over 128 µg/mL in each case. This molecule yielded an MIC against Escherichia coli [11] of 2 µg/mL (≈ 3.86 µM).
On to `CN[C@H](CC(C)C)C(=O)N[C@H]1C(=O)N[C@@H](CC(N)=O)C(=O)N[C@H]2C(=O)N[C@H]3C(=O)N[C@H](C(=O)N[C@H](C(=O)O)c4cc(O)cc(O)c4-c4cc3ccc4O)[C@H](O)c3ccc(c(Cl)c3)Oc3cc2cc(c3O[C@@H]2O[C@H](CO)[C@@H](O)[C@H](O)[C@H]2O[C@H]2C[C@](C)(N)[C@H](O)[C@H](C)O2)Oc2ccc(cc2Cl)[C@H]1O` [VANCOMYCIN], for which the MIC50 in the experiment with Staphylococcus aureus [1] is 1 µg/mL (≈ 0.69 µM); against Streptococcus agalactiae, 0.5 µg/mL (≈ 0.345 µM); in the experiment on Staphylococcus aureus [2] it was 1 µg/mL (≈ 0.69 µM); in the experiment with Streptococcus pneumoniae [3], 0.5 µg/mL (≈ 0.345 µM); in experiment [4], 2 µg/mL (≈ 1.38 µM); in the experiment on Staphylococcus it was 2 µg/mL (≈ 1.38 µM). The MIC50 is 2 µg/mL (≈ 1.38 µM) with Staphylococcus aureus [5]; 2 µg/mL (≈ 1.38 µM) against Enterococcus faecalis [6]; 0.5 µg/mL (≈ 0.345 µM) with Streptococcus viridans; 0.5 µg/mL (≈ 0.345 µM) against Streptococcus pneumoniae [7]; 8 µg/mL (≈ 5.52 µM) in the experiment with Enterococcus faecium [8]; 0.5 µg/mL (≈ 0.345 µM) against Streptococcus pyogenes. For the same molecule, the MIC50 against Enterococcus faecium [9] was determined as 8 µg/mL (≈ 5.52 µM); against Enterococcus faecalis [10] it was 2 µg/mL (≈ 1.38 µM). The MIC90 in the experiment on Staphylococcus aureus [1] was determined as 1 µg/mL (≈ 0.69 µM); with Streptococcus agalactiae, 1 µg/mL (≈ 0.69 µM); against Staphylococcus aureus [2] it was 1 µg/mL (≈ 0.69 µM); with Streptococcus pneumoniae [3], 0.5 µg/mL (≈ 0.345 µM); in [4], 2 µg/mL (≈ 1.38 µM); in the experiment on Staphylococcus, 2 µg/mL (≈ 1.38 µM). For the same molecule, the MIC90 in the experiment with Staphylococcus aureus [5] is 2 µg/mL (≈ 1.38 µM); in the experiment with Enterococcus faecalis [6] it was over 16 µg/mL; against Streptococcus viridans, 1 µg/mL (≈ 0.69 µM); against Streptococcus pneumoniae [7] it was 0.5 µg/mL (≈ 0.345 µM); in the experiment with Enterococcus faecium [8] it was over 16 µg/mL; in the experiment with Streptococcus pyogenes, 0.5 µg/mL (≈ 0.345 µM). Also, the MIC90 in the experiment with Enterococcus faecium [9] and with Enterococcus faecalis [10] was over 16 µg/mL in each case. The MIC in the experiment with Streptococcus agalactiae and with Streptococcus viridans was 0.5 µg/mL (≈ 0.345 µM) throughout.

Source of the values: ChEMBL document CHEMBL1240400, “Comparative in vitro activities of nemonoxacin (TG-873870), a novel nonfluorinated quinolone, and other quinolones against clinical isolates” (2010).
